{"source": "ChEMBL document CHEMBL3992532", "about": "“Structure-Based Design of Macrocyclic Factor XIa Inhibitors: Discovery of the Macrocyclic Amide Linker” (J Med Chem, 2017)", "key": {"Coagulation factor VII": {"target": "T1, Coagulation factor VII (Homo sapiens, UniProt P08709)", "T1 sequence (P08709 whole entry)": "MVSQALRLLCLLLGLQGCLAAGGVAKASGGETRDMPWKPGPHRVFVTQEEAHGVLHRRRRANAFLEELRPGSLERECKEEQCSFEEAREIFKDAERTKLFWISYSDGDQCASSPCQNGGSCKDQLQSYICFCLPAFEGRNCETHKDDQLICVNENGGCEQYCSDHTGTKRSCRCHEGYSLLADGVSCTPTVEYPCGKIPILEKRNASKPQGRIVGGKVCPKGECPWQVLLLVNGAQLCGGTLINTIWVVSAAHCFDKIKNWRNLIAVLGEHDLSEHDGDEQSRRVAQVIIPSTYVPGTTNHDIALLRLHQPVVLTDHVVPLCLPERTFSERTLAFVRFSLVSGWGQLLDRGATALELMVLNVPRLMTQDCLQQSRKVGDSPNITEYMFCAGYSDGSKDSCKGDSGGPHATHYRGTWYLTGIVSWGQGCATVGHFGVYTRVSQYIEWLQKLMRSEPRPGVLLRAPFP", "experiment": "Inhibition of human coagulation factor 7a using H-(D)-Ile-Pro-Arg-pNA as substrate after 10 to 120 mins at 25 degC by spectrophotometric method"}, "[1]": {"experiment": "Inhibition of human chymotrypsin using MeO-SucArg-Pro-Tyr-pNA as substrate after 10 to 120 mins at 37 degC by spectrophotometric method", "summary_of_the_method": "(§1)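 Purified human proteases, 37 °C; reaction started by adding enzyme to substrate (up to 4× Km) ± inhibitor; compound from DMSO, 1% DMSO final except where noted. […] Buffers: FXIa, chymotrypsin, tPA, plasmin, urokinase in 50 mM HEPES pH 7.4, 145 mM NaCl, 5 mM KCl, 0.1% PEG 8000; FXa, thrombin, trypsin, plasma kallikrein, aPC in 100 mM Na phosphate pH 7.4, 200 mM NaCl, 0.5% PEG 8000; FIXa in 50 mM Tris pH 7.4, 100 mM NaCl, 5 mM CaCl2, 0.5% PEG 8000, 2% DMSO.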"}, "[2]": {"experiment": "Permeability from apical to basolateral side in human Caco2 cells", "format": "ADME, cell-based", "conditions": "Caco-2, read-out: permeability"}, "[3]": {"experiment": "Inhibition of human trypsin using N-benzoyl-Ile-Glu-(OH,OMe)-Gly-Arg-pNA as substrate after 10 to 120 mins at 37 degC by spectrophotometric method", "summary_of_the_method": "as §1"}, "[4]": {"target": "Urokinase-type plasminogen activator (Homo sapiens, UniProt P00749)", "experiment": "Inhibition of human urokinase using pyro-Glu-Gly-Arg-pNA as substrate after 10 to 120 mins at 37 degC by spectrophotometric method", "summary_of_the_method": "as §1"}, "Plasminogen": {"target": "Plasminogen (Homo sapiens, UniProt P00747)", "sequence (P00747 97-580 limits assumed)": "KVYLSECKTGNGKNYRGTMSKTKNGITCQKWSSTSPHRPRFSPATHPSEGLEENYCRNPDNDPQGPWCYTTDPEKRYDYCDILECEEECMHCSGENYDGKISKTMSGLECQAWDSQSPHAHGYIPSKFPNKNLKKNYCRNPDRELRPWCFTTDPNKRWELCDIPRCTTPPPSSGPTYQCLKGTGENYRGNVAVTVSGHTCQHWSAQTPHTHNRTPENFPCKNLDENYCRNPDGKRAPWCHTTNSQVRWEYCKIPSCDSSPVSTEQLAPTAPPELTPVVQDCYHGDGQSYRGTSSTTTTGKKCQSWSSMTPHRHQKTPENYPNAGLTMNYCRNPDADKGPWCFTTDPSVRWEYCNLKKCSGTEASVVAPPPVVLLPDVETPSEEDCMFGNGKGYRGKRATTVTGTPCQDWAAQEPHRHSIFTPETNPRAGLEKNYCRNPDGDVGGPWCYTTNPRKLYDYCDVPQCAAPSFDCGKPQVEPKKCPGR", "sequence (P00747 581-810 limits assumed)": "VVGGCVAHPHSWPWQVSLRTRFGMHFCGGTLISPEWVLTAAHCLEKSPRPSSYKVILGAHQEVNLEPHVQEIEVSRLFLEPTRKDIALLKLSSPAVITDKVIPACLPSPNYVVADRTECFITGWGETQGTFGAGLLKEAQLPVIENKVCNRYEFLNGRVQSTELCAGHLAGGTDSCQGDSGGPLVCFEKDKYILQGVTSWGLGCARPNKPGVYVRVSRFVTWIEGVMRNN", "experiment": "Inhibition of human plasmin using H-(D)-Val-Leu-LyspNA as substrate after 10 to 120 mins at 37 degC by spectrophotometric method", "summary_of_the_method": "as §1"}, "[5]": {"experiment": "Half life in human liver microsomes", "format": "ADME, microsome"}, "[6]": {"target": "Vitamin K-dependent protein C (Homo sapiens, UniProt P04070)", "sequence (P04070 43-197 limits assumed)": "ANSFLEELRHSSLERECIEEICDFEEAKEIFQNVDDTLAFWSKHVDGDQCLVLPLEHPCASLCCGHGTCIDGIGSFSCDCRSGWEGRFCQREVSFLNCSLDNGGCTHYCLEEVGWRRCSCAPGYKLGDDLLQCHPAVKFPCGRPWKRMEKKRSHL", "sequence (P04070 212-461 limits assumed)": "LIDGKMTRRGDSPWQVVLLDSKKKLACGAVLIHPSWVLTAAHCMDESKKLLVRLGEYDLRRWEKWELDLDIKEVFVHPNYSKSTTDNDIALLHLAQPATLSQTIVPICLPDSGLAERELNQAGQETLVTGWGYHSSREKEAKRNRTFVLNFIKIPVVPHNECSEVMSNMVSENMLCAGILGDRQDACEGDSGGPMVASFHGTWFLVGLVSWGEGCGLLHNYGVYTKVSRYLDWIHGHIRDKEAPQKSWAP", "experiment": "Inhibition of human activated protein C using pyroGlu-Pro-Arg-pNA as substrate after 10 to 120 mins at 37 degC by spectrophotometric method", "summary_of_the_method": "as §1"}, "[7]": {"target": "Tissue-type plasminogen activator (Homo sapiens, UniProt P00750)", "sequence (P00750 whole entry)": "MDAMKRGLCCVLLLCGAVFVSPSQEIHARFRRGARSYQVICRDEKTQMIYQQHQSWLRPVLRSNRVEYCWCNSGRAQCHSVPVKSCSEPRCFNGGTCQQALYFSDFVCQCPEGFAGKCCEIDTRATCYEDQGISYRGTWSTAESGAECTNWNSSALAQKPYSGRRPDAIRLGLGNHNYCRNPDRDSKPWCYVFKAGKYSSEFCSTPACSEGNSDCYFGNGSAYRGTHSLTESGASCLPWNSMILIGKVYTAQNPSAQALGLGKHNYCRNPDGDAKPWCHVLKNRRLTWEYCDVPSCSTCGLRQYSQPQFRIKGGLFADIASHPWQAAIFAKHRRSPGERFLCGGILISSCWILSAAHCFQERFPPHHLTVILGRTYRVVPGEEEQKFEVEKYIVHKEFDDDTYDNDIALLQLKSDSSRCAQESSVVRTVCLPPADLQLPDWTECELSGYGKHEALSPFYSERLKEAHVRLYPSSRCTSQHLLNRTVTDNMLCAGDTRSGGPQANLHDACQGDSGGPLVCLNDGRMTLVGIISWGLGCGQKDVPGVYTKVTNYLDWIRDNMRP", "experiment": "Inhibition of human tissue plasminogen activator using methylsulfonyl-D-cyclohexylalanyl-GlyArg-pNA as substrate after 10 to 120 mins at 37 degC by spectrophotometric method", "summary_of_the_method": "as §1"}, "[8]": {"experiment": "Half life in Beagle dog at 0.19 mg/kg, iv administered as 10 mins infusion or 0.32 mg/kg, po via gavage administered as cassette dose by LC-MS/MS method", "format": "ADME, organism-based, Canis lupus familiaris", "conditions": "in vivo", "summary_of_the_method": "(§2)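 Dog PK vehicles as footnoted: iv in 70% PEG 400/20% water/10% ethanol; po either 70% PEG 400/20% TPGS/10% ethanol or the same PEG 400/water/ethanol vehicle used for iv.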"}, "[9]": {"experiment": "Protein binding in dog plasma", "format": "ADME, cell-free, Canis lupus familiaris", "conditions": "read-out: PPB (converted)"}, "Canis familiaris [10]": {"system": "Canis familiaris", "experiment": "AUC in Beagle dog at 0.32 mg/kg, po administered via gavage as cassette dose by LC-MS/MS method", "format": "ADME, organism-based, Canis lupus familiaris", "conditions": "in vivo", "summary_of_the_method": "as §2"}, "Plasma kallikrein": {"target": "Plasma kallikrein (Homo sapiens, UniProt P03952)", "sequence (P03952 20-390 limits assumed)": "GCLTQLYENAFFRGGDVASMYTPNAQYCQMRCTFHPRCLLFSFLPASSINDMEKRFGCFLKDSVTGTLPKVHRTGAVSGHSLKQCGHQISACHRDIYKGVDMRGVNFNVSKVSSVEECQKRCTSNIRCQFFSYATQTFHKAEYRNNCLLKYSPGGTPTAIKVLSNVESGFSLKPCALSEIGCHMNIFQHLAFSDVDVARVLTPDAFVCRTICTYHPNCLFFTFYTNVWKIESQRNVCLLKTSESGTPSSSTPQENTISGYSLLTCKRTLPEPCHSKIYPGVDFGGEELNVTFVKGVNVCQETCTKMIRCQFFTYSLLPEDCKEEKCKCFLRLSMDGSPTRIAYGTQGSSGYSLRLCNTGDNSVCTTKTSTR", "sequence (P03952 391-638 limits assumed)": "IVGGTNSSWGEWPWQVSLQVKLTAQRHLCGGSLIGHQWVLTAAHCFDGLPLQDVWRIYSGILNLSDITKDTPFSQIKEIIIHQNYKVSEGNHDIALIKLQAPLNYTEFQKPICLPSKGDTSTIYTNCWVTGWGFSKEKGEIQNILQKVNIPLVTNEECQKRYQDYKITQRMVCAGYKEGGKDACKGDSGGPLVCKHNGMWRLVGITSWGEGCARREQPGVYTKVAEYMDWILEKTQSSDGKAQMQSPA", "experiment": "Inhibition of human plasma kallikrein using H-(D)-Pro-Phe-Arg-pNA as substrate after 10 to 120 mins at 37 degC by spectrophotometric method", "summary_of_the_method": "as §1"}, "Coagulation factor X": {"target": "Coagulation factor X (Homo sapiens, UniProt P00742)", "sequence (P00742 41-179 limits assumed)": "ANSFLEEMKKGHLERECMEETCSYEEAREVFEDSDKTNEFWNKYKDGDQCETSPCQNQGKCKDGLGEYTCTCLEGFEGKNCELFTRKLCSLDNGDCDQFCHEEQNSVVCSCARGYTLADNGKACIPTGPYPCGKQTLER", "sequence (P00742 235-488 limits assumed)": "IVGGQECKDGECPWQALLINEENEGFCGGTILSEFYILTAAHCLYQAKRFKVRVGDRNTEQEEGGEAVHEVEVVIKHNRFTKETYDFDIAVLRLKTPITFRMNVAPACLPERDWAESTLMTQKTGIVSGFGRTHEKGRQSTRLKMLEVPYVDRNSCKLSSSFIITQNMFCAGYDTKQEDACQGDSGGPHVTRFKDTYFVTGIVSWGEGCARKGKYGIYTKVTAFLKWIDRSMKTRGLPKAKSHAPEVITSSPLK", "experiment": "Inhibition of human coagulation factor 10a using N-benzoyl-Ile-Glu-(OH,OMe)-Gly-Arg-pNA as substrate after 10 to 120 mins at 37 degC by spectrophotometric method", "summary_of_the_method": "as §1"}, "Plasma": {"system": "Plasma", "experiment": "Anticoagulant activity in human plasma assessed as concentration required to produce 50% increase in activated partial thromboplastin time", "format": "functional", "summary_of_the_method": "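Citrated (one-tenth volume 0.11 M) plasma from healthy volunteers, spun 2,000 g 10 min, kept on ice; 10 mM DMSO stock diluted in plasma, up to 7 concentrations; aPTT on automated coagulometer, duplicates as mean ratio to baseline; EC1.5x (50% prolongation) by linear interpolation, as total plasma concentration.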"}, "Prothrombin": {"target": "Prothrombin (Homo sapiens, UniProt P00734)", "experiment": "Inhibition of human thrombin using pyroGlu-Pro-Arg-pNA as substrate after 10 to 120 mins at 37 degC by spectrophotometric method", "summary_of_the_method": "as §1"}, "Coagulation factor IX": {"target": "Coagulation factor IX (Homo sapiens, UniProt P00740)", "sequence (P00740 47-191 limits assumed)": "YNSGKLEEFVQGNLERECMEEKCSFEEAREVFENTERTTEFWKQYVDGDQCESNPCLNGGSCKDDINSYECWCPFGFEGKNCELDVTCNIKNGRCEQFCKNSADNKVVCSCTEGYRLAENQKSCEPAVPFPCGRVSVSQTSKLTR", "sequence (P00740 227-461 limits assumed)": "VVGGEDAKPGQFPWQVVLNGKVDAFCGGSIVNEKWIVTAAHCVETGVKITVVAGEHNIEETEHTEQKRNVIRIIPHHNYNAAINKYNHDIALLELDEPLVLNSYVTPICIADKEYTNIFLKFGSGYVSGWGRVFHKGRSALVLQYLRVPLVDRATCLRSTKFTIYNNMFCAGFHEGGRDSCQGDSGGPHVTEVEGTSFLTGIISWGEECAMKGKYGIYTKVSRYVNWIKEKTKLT", "experiment": "Inhibition of human coagulation factor 9a using methylsulfonyl-D-cyclohexylglycyl-Gly-Arg-AMC as substrate after 10 to 120 mins at 37 degC by spectrophotometric method", "summary_of_the_method": "as §1"}, "[11]": {"experiment": "Volume of distribution at steady state in Beagle dog at 0.19 mg/kg, iv administered as 10 mins infusion or 0.32 mg/kg, po via gavage administered as cassette dose by LC-MS/MS method", "format": "ADME, organism-based, Canis lupus familiaris", "conditions": "in vivo, read-out: Vdss", "summary_of_the_method": "as §2"}, "Coagulation factor XII": {"target": "T2, Coagulation factor XII (Homo sapiens, UniProt P00748)", "T2 sequence (P00748 whole entry)": "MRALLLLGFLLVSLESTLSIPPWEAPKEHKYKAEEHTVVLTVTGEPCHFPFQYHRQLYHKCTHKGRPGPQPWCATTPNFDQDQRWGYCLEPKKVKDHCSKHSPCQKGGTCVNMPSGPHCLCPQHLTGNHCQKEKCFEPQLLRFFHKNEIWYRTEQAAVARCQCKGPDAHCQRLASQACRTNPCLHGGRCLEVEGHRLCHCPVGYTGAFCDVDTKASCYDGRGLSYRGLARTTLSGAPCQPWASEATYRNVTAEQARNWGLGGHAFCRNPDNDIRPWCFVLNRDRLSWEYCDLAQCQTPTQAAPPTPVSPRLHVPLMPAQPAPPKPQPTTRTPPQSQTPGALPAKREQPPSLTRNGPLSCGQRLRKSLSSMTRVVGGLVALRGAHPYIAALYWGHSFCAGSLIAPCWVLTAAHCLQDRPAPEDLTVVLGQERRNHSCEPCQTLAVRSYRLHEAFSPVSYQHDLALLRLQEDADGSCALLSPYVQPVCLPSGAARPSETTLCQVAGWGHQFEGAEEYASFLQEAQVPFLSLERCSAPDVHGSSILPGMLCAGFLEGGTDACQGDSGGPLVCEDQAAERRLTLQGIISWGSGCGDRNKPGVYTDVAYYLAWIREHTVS", "experiment": "Inhibition of human coagulation factor 12a using H-(D)-CHT-Gly-Arg-pNA as substrate after 10 to 120 mins at 25 degC by spectrophotometric method"}, "Canis familiaris [12]": {"system": "Canis familiaris", "experiment": "Oral bioavailability in Beagle dog at 0.32 mg/kg administered via gavage as cassette dose by LC-MS/MS method", "format": "ADME, organism-based, Canis lupus familiaris", "conditions": "in vivo", "summary_of_the_method": "as §2"}, "[13]": {"experiment": "Half life in dog liver microsomes", "format": "ADME, Canis lupus familiaris, microsome"}, "Canis familiaris [14]": {"system": "Canis familiaris", "experiment": "Volume of distribution at steady state in Beagle dog at 0.2 mg/kg, iv administered as 10 mins infusion or 0.35 mg/kg, po via gavage administered as cassette dose by LC-MS/MS method", "format": "ADME, organism-based, Canis lupus familiaris", "conditions": "in vivo", "summary_of_the_method": "as §2"}, "[15]": {"experiment": "Oral bioavailability in Beagle dog at 0.35 mg/kg administered via gavage as cassette dose by LC-MS/MS method", "format": "ADME, organism-based, Canis lupus familiaris", "conditions": "in vivo", "summary_of_the_method": "as §2"}, "Canis familiaris [16]": {"system": "Canis familiaris", "experiment": "Half life in Beagle dog at 0.2 mg/kg, iv administered as 10 mins infusion or 0.35 mg/kg, po via gavage administered as cassette dose by LC-MS/MS method", "format": "ADME, organism-based, Canis lupus familiaris", "conditions": "in vivo", "summary_of_the_method": "as §2"}, "Coagulation factor XI": {"target": "Coagulation factor XI (Homo sapiens, UniProt P03951)", "sequence (P03951 19-387 limits assumed)": "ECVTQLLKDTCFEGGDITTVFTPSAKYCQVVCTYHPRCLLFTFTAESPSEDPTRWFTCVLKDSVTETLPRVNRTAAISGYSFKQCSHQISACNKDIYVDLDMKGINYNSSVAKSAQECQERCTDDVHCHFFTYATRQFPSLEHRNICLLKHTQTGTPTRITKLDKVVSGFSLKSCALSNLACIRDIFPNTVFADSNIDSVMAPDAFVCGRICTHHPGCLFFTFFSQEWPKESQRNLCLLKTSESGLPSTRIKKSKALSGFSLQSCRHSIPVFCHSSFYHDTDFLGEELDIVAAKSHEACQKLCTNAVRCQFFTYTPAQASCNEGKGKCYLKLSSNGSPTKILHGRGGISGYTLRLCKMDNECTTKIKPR", "sequence (P03951 388-625 limits assumed)": "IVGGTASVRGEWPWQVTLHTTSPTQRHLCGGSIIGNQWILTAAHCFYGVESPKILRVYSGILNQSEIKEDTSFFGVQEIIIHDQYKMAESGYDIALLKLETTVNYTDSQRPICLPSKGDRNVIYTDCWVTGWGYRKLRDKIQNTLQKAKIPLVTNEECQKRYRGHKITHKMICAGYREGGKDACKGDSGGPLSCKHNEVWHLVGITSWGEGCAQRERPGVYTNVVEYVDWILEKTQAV", "experiment": "Inhibition of human coagulation factor 11a using pyroGlu-Pro-Arg-pNA as substrate after 10 to 120 mins at 37 degC by spectrophotometric method", "summary_of_the_method": "as §1"}}}
{"smiles": "COC(=O)Nc1ccc2c(c1)NC(=O)CC/C=C/C[C@H](NC(=O)/C=C/c1cc(Cl)ccc1-n1cnnn1)c1nc-2c[nH]1", "values": [{"measurement": "Ki", "setting": "Coagulation factor VII", "value": 1670, "unit": "nM"}, {"measurement": "Ki", "setting": "[1]", "value": 1500, "unit": "nM"}, {"measurement": "Papp A→B", "setting": "[2]", "value": "< 1.5", "unit": "×10⁻⁶ cm/s"}, {"measurement": "Ki", "setting": "[3]", "value": 1520, "unit": "nM"}, {"measurement": "Ki", "setting": "[4]", "value": 5050, "unit": "nM"}, {"measurement": "Ki", "setting": "Plasminogen", "value": "> 14200", "unit": "nM"}, {"measurement": "half-life", "setting": "[5]", "value": 0.683, "unit": "h"}, {"measurement": "Ki", "setting": "[6]", "value": "> 21500", "unit": "nM"}, {"measurement": "Ki", "setting": "[7]", "value": "> 6150", "unit": "nM"}, {"measurement": "half-life", "setting": "[8]", "value": 1.2, "unit": "h"}, {"measurement": "fraction unbound", "setting": "[9]", "value": 0.085}, {"measurement": "AUC", "setting": "Canis familiaris [10]", "value": 2.5, "unit": "nM·h"}, {"measurement": "Ki", "setting": "Plasma kallikrein", "value": 16, "unit": "nM"}, {"measurement": "Ki", "setting": "Coagulation factor X", "value": "> 13300", "unit": "nM"}, {"measurement": "EC1.5", "setting": "Plasma", "value": 0.27, "unit": "µM"}, {"measurement": "Ki", "setting": "Prothrombin", "value": "> 11500", "unit": "nM"}, {"measurement": "Ki", "setting": "Coagulation factor IX", "value": "> 27100", "unit": "nM"}, {"measurement": "Vd", "setting": "[11]", "value": 1.8, "unit": "L/kg"}, {"measurement": "Ki", "setting": "Coagulation factor XII", "value": "> 3050", "unit": "nM"}, {"measurement": "F", "setting": "Canis familiaris [12]", "value": 1, "unit": "%"}, {"measurement": "half-life", "setting": "[13]", "value": "> 2", "unit": "h"}]}
{"smiles": "COC(=O)Nc1ccc2c(c1)NC(=O)CCCCC[C@H](NC(=O)/C=C/c1cc(Cl)ccc1-n1cnnn1)c1nc-2c[nH]1", "values": [{"measurement": "Papp A→B", "setting": "[2]", "value": "< 1.5", "unit": "×10⁻⁶ cm/s"}, {"measurement": "half-life", "setting": "[5]", "value": 0.567, "unit": "h"}, {"measurement": "Vdss", "setting": "Canis familiaris [14]", "value": 3.9, "unit": "L/kg"}, {"measurement": "bioavailability", "setting": "[15]", "value": 0, "unit": "%"}, {"measurement": "fraction unbound", "setting": "[9]", "value": 0.066}, {"measurement": "EC1.5", "setting": "Plasma", "value": 1.2, "unit": "µM"}, {"measurement": "t1/2", "setting": "Canis familiaris [16]", "value": 1.1, "unit": "h"}, {"measurement": "half-life", "setting": "[13]", "value": "> 2", "unit": "h"}, {"measurement": "Ki", "setting": "Coagulation factor XI", "value": 3.2, "unit": "nM"}]}
